From ChEMBL document CHEMBL1149790, “Synthesis of some novel thiourea derivatives obtained from 5-[(4-aminophenoxy)methyl]-4-alkyl/aryl-2,4-dihydro-3H-1,2,4-triazole-3-thiones and evaluation as antiviral/anti-HIV and anti-tuberculosis agents” (Eur J Med Chem, 2008)
≈ marks a conversion by molar mass, not a printed value.

test system: Vaccinia virus; test: Antiviral activity against Vaccinia virus in human HEL cells assessed as reduction of virus-induced cytopathogenicity; format: functional; conditions: Orthopoxvirus vaccinia
In short: (§1)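 Confluent cell monolayers (E6SM, HEL, HeLa or Vero, per line) inoculated with 100 CCID50 virus; 1 h adsorption, residual virus removed, then incubated with compound at 400, 200, 100 … µg/ml. Cytopathicity scored once complete in untreated virus controls; MIC = concentration inhibiting virus-induced cytopathicity.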

Row | SMILES | MIC [µg/mL]
1 | C=CCNC(=S)Nc1ccc(-c2n[nH]c(=S)n2CC)cc1 | 240 (≈ 751 µM)
2 | CCNC(=S)Nc1ccc(-c2n[nH]c(=S)n2-c2ccccc2)cc1 | > 3.2
3 | C=CCNC(=S)Nc1ccc(-c2n[nH]c(=S)n2-c2ccccc2)cc1 | > 80
4 | Cn1c(COc2ccc(N)cc2)n[nH]c1=S | 240 (≈ 1020 µM)
5 | S=C(Nc1ccc(Cl)cc1)Nc1ccc(-c2n[nH]c(=S)n2-c2ccccc2)cc1 | > 16
6 | S=C(Nc1ccccc1)Nc1ccc(-c2n[nH]c(=S)n2-c2ccccc2)cc1 | > 80
7 | CNC(=S)Nc1ccc(-c2n[nH]c(=S)n2-c2ccccc2)cc1 | > 80
8 | CNC(=S)Nc1ccc(-c2n[nH]c(=S)n2C)cc1 | 240 (≈ 859 µM)
9 | CNC(=S)Nc1ccc(-c2nnc(SCc3ccccc3)n2C)cc1 | > 16
10 | C=CCNC(=S)Nc1ccc(-c2n[nH]c(=S)n2CCc2ccccc2)cc1 | > 80
11 | C=CCn1c(-c2ccc(NC(=S)NC)cc2)n[nH]c1=S | 240 (≈ 786 µM)
12 | Cn1c(-c2ccc(NC(=S)Nc3ccccc3)cc2)n[nH]c1=S | > 80
13 | C=CCn1c(-c2ccc(NC(=S)Nc3ccccc3)cc2)n[nH]c1=S | > 16
14 | C=CCNC(=S)Nc1ccc(-c2nnc(SCc3ccc(Cl)cc3Cl)n2-c2ccccc2)cc1 | > 16
15 | C=CCNC(=S)Nc1ccc(-c2nnc(SCc3ccc(Cl)cc3Cl)n2C)cc1 | > 16
16 | C=CCNC(=S)Nc1ccc(-c2n[nH]c(=S)n2CC=C)cc1 | > 80
17 | C=CCNC(=S)Nc1ccc(-c2n[nH]c(=S)n2C)cc1 | 240 (≈ 786 µM)
18 | C=CCNC(=S)Nc1ccc(-c2n[nH]c(=S)n2CCCCCC)cc1 | > 16
19 | CCCCCCNC(=S)Nc1ccc(-c2n[nH]c(=S)n2CCCCCC)cc1 | > 3.2
20 | C=CCNC(=S)Nc1ccc(OCc2n[nH]c(=S)n2CC)cc1 | 240 (≈ 687 µM)
21 | CCn1c(COc2ccc(NC(=S)Nc3ccccc3)cc2)n[nH]c1=S | > 80
22 | C=CCn1c(COc2ccc(NC(=S)NC)cc2)n[nH]c1=S | > 400
23 | CCn1c(COc2ccc(N)cc2)n[nH]c1=S | 240 (≈ 959 µM)

Row | SMILES | MIC [µg/mL]
24 | C=CCn1c(COc2ccc(N)cc2)n[nH]c1=S | > 400
25 | C=CCNC(=S)Nc1ccc(OCc2n[nH]c(=S)n2CC=C)cc1 | 240 (≈ 664 µM)
26 | CNC(=S)Nc1ccc(OCc2n[nH]c(=S)n2-c2ccccc2)cc1 | > 400
27 | CCNC(=S)Nc1ccc(OCc2n[nH]c(=S)n2-c2ccccc2)cc1 | > 400
28 | C=CCNC(=S)Nc1ccc(OCc2n[nH]c(=S)n2C)cc1 | > 400
29 | CCNC(=S)Nc1ccc(OCc2n[nH]c(=S)n2C)cc1 | > 400
30 | CCCCCCNC(=S)Nc1ccc(-c2n[nH]c(=S)n2C)cc1 | 80 (≈ 229 µM)
31 | CCCCCCNC(=S)Nc1ccc(-c2n[nH]c(=S)n2-c2ccccc2)cc1 | > 16
32 | CCn1c(COc2ccc(NC(=S)NC)cc2)n[nH]c1=S | > 400
33 | CCNC(=S)Nc1ccc(OCc2n[nH]c(=S)n2CC)cc1 | 240 (≈ 711 µM)
34 | CCCCCCNC(=S)Nc1ccc(-c2n[nH]c(=S)n2CC)cc1 | > 80
35 | CCNC(=S)Nc1ccc(-c2n[nH]c(=S)n2C)cc1 | 240 (≈ 818 µM)
36 | CNC(=S)Nc1ccc(OCc2n[nH]c(=S)n2C)cc1 | > 400
37 | C=CCNC(=S)Nc1ccc(OCc2n[nH]c(=S)n2-c2ccccc2)cc1 | 240 (≈ 604 µM)
38 | Nc1ccc(OCc2n[nH]c(=S)n2-c2ccccc2)cc1 | > 400
39 | C=CCn1c(COc2ccc(NC(=S)Nc3ccccc3)cc2)n[nH]c1=S | > 80
40 | Cn1c(COc2ccc(NC(=S)Nc3ccccc3)cc2)n[nH]c1=S | > 80
41 | C=CCn1c(COc2ccc(NC(=S)NCC)cc2)n[nH]c1=S | > 400
42 | S=C(Nc1ccccc1)Nc1ccc(OCc2n[nH]c(=S)n2-c2ccccc2)cc1 | > 80
43 | Nc1nc2c(ncn2COCCO)c(=O)[nH]1 [ACYCLOVIR] | > 400
44 | O=c1[nH]c(=O)n([C@H]2C[C@H](O)[C@@H](CO)O2)cc1/C=C/Br [BRIVUDINE] | 3.2 (≈ 9.61 µM)
45 | Nc1nc2c(ncn2COC(CO)CO)c(=O)[nH]1 [GANCICLOVIR] | > 100
46 | NC(=O)c1ncn([C@@H]2O[C@H](CO)[C@@H](O)[C@H]2O)n1 [RIBAVIRIN] | 48 (≈ 197 µM)

test system: Vaccinia virus; test: Antiviral activity against Vaccinia virus in human E6SM cells assessed as reduction of virus-induced cytopathogenicity; format: functional; conditions: Orthopoxvirus vaccinia; in short: as §1

Row | SMILES | MIC [µg/mL]
47 | C=CCNC(=S)Nc1ccc(-c2n[nH]c(=S)n2CC)cc1 | 240 (≈ 751 µM)
48 | CCNC(=S)Nc1ccc(-c2n[nH]c(=S)n2-c2ccccc2)cc1 | > 3.2
49 | C=CCNC(=S)Nc1ccc(-c2n[nH]c(=S)n2-c2ccccc2)cc1 | > 80
50 | Cn1c(COc2ccc(N)cc2)n[nH]c1=S | 240 (≈ 1020 µM)
51 | S=C(Nc1ccc(Cl)cc1)Nc1ccc(-c2n[nH]c(=S)n2-c2ccccc2)cc1 | > 16
52 | S=C(Nc1ccccc1)Nc1ccc(-c2n[nH]c(=S)n2-c2ccccc2)cc1 | > 80
53 | CNC(=S)Nc1ccc(-c2n[nH]c(=S)n2-c2ccccc2)cc1 | > 80
54 | CNC(=S)Nc1ccc(-c2n[nH]c(=S)n2C)cc1 | 240 (≈ 859 µM)
55 | CNC(=S)Nc1ccc(-c2nnc(SCc3ccccc3)n2C)cc1 | > 16
56 | C=CCNC(=S)Nc1ccc(-c2n[nH]c(=S)n2CCc2ccccc2)cc1 | > 80
57 | C=CCn1c(-c2ccc(NC(=S)NC)cc2)n[nH]c1=S | 240 (≈ 786 µM)
58 | Cn1c(-c2ccc(NC(=S)Nc3ccccc3)cc2)n[nH]c1=S | > 80
59 | C=CCn1c(-c2ccc(NC(=S)Nc3ccccc3)cc2)n[nH]c1=S | > 16
60 | C=CCNC(=S)Nc1ccc(-c2nnc(SCc3ccc(Cl)cc3Cl)n2-c2ccccc2)cc1 | > 16
61 | C=CCNC(=S)Nc1ccc(-c2nnc(SCc3ccc(Cl)cc3Cl)n2C)cc1 | > 16
62 | C=CCNC(=S)Nc1ccc(-c2n[nH]c(=S)n2CC=C)cc1 | > 400
63 | C=CCNC(=S)Nc1ccc(-c2n[nH]c(=S)n2C)cc1 | 240 (≈ 786 µM)
64 | C=CCNC(=S)Nc1ccc(-c2n[nH]c(=S)n2CCCCCC)cc1 | > 16
65 | CCCCCCNC(=S)Nc1ccc(-c2n[nH]c(=S)n2CCCCCC)cc1 | > 3.2
66 | C=CCNC(=S)Nc1ccc(OCc2n[nH]c(=S)n2CC)cc1 | 240 (≈ 687 µM)
67 | CCn1c(COc2ccc(NC(=S)Nc3ccccc3)cc2)n[nH]c1=S | > 80
68 | C=CCn1c(COc2ccc(NC(=S)NC)cc2)n[nH]c1=S | > 400
69 | CCn1c(COc2ccc(N)cc2)n[nH]c1=S | 240 (≈ 959 µM)

Row | SMILES | MIC [µg/mL]
70 | C=CCn1c(COc2ccc(N)cc2)n[nH]c1=S | > 400
71 | C=CCNC(=S)Nc1ccc(OCc2n[nH]c(=S)n2CC=C)cc1 | 240 (≈ 664 µM)
72 | CNC(=S)Nc1ccc(OCc2n[nH]c(=S)n2-c2ccccc2)cc1 | > 400
73 | CCNC(=S)Nc1ccc(OCc2n[nH]c(=S)n2-c2ccccc2)cc1 | > 400
74 | C=CCNC(=S)Nc1ccc(OCc2n[nH]c(=S)n2C)cc1 | > 400
75 | CCNC(=S)Nc1ccc(OCc2n[nH]c(=S)n2C)cc1 | > 400
76 | CCCCCCNC(=S)Nc1ccc(-c2n[nH]c(=S)n2C)cc1 | 80 (≈ 229 µM)
77 | CCCCCCNC(=S)Nc1ccc(-c2n[nH]c(=S)n2-c2ccccc2)cc1 | > 16
78 | CCn1c(COc2ccc(NC(=S)NC)cc2)n[nH]c1=S | > 400
79 | CCNC(=S)Nc1ccc(OCc2n[nH]c(=S)n2CC)cc1 | 240 (≈ 711 µM)
80 | CCCCCCNC(=S)Nc1ccc(-c2n[nH]c(=S)n2CC)cc1 | > 80
81 | CCNC(=S)Nc1ccc(-c2n[nH]c(=S)n2C)cc1 | 240 (≈ 818 µM)
82 | CNC(=S)Nc1ccc(OCc2n[nH]c(=S)n2C)cc1 | > 400
83 | C=CCNC(=S)Nc1ccc(OCc2n[nH]c(=S)n2-c2ccccc2)cc1 | 240 (≈ 604 µM)
84 | Nc1ccc(OCc2n[nH]c(=S)n2-c2ccccc2)cc1 | > 400
85 | C=CCn1c(COc2ccc(NC(=S)Nc3ccccc3)cc2)n[nH]c1=S | > 80
86 | Cn1c(COc2ccc(NC(=S)Nc3ccccc3)cc2)n[nH]c1=S | > 80
87 | C=CCn1c(COc2ccc(NC(=S)NCC)cc2)n[nH]c1=S | > 400
88 | S=C(Nc1ccccc1)Nc1ccc(OCc2n[nH]c(=S)n2-c2ccccc2)cc1 | > 80
89 | Nc1nc2c(ncn2COCCO)c(=O)[nH]1 [ACYCLOVIR] | > 400
90 | O=c1[nH]c(=O)n([C@H]2C[C@H](O)[C@@H](CO)O2)cc1/C=C/Br [BRIVUDINE] | 3.2 (≈ 9.61 µM)
91 | Nc1nc2c(ncn2COC(CO)CO)c(=O)[nH]1 [GANCICLOVIR] | > 100
92 | NC(=O)c1ncn([C@@H]2O[C@H](CO)[C@@H](O)[C@H]2O)n1 [RIBAVIRIN] | 48 (≈ 197 µM)
